Reference: ChEMBL document CHEMBL5058577, “EUbOPEN Chemogenomics Library 2 (Multiplex)” (2022)

System: HEK-293T
Assay: Multiplex assay against HEK293T
Assay type: toxicity, cell-based
Details: human
Procedure, shortened: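 Cells were classed with CellPathfinder machine-learning gating, first as Hoechst high-intensity objects or normal cells, then (normal cells) as healthy, pyknosed or fragmented nuclei, and finally (pyknosed cells) as mitotic or apoptotic. Staining of live cells at seeding used Hoechst33342, BioTracker Green Microtubule Cytoskeleton Dye, MitoTracker Red and Annexin V Alexa Fluor 680, with imaging on a CQ1 microscope at 37°C and 5% CO2 after compound addition. Tubulin, mitochondrial-mass and membrane-permeability phenotypes are per cents of healthy-nucleus cells.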

[1] = 12 h, 1 µM, compound concentration 1 uM, replicate 1
[2] = 12 h, 1 µM, compound concentration 1 uM, replicate 2
[3] = 12 h, 10 µM, compound concentration 10 uM, replicate 1
[4] = 12 h, 10 µM, compound concentration 10 uM, replicate 2
[5] = 24 h, 1 µM, compound concentration 1 uM, replicate 1
[6] = 24 h, 1 µM, compound concentration 1 uM, replicate 2
[7] = 24 h, 10 µM, compound concentration 10 uM, replicate 1
[8] = 24 h, 10 µM, compound concentration 10 uM, replicate 2
[9] = 48 h, 1 µM, compound concentration 1 uM, replicate 1
[10] = 48 h, 1 µM, compound concentration 1 uM, replicate 2
[11] = 48 h, 10 µM, compound concentration 10 uM, replicate 1
[12] = 48 h, 10 µM, compound concentration 10 uM, replicate 2

For CCCOc1ccc2[nH]cc(C3=CCNCC3)c2n1.Cl, the “Population Apoptotic (%)” value [1] was 32%, the “Population Fragmented Nuclei (%)” value [1] was 5% and the “Population Healthy Nuclei (%)” value [1] was 81%. For the same compound, the “Population Hoechst High Intensity Objects (%)” value [1] was 5%, the “Population Membrane Permeable-Phenotype (%)” value [1] was 0% and the “Population Mitochondria Different-Phenotype (%)” value [1] was 41%. The “Population Mitotic Cells (%)” value [1] was 68%, the “Population Normal (%)” value [1] was 94% and the “Population Pyknosed Nuclei (%)” value [1] was 12%. For the same compound, the “Population Tubulin-Different-Phenotype (%)” value [1] was 39%, the “Total Cell Count” value [1] was 416 and the “Population Apoptotic (%)” value [2] was 44%. For the same compound, the “Population Fragmented Nuclei (%)” value [2] was 6%, the “Population Healthy Nuclei (%)” value [2] was 82% and the “Population Hoechst High Intensity Objects (%)” value [2] was 4%. For the same compound, the “Population Mitochondria Different-Phenotype (%)” value [2] was 52%, the “Population Mitotic Cells (%)” value [2] was 55% and the “Population Normal (%)” value [2] was 95%. The “Population Pyknosed Nuclei (%)” value [2] was 10%, the “Population Tubulin-Different-Phenotype (%)” value [2] was 21% and the “Total Cell Count” value [2] was 344. For the same compound, the “Population Apoptotic (%)” value [3] was 43%, the “Population Fragmented Nuclei (%)” value [3] was 5% and the “Population Healthy Nuclei (%)” value [3] was 78%. For the same compound, the “Population Hoechst High Intensity Objects (%)” value [3] was 10%, the “Population Membrane Permeable-Phenotype (%)” value [3] was 0% and the “Population Mitochondria Different-Phenotype (%)” value [3] was 58%. For the same compound, the “Population Mitotic Cells (%)” value [3] was 56%, the “Population Normal (%)” value [3] was 89% and the “Population Pyknosed Nuclei (%)” value [3] was 15%. The “Population Tubulin-Different-Phenotype (%)” value [3] was 41%, the “Total Cell Count” value [3] was 446 and the “Population Apoptotic (%)” value [4] was 55%. For the same compound, the “Population Fragmented Nuclei (%)” value [4] was 6%, the “Population Healthy Nuclei (%)” value [4] was 82% and the “Population Hoechst High Intensity Objects (%)” value [4] was 4%. For the same compound, the “Population Mitochondria Different-Phenotype (%)” value [4] was 76%, the “Population Mitotic Cells (%)” value [4] was 44% and the “Population Normal (%)” value [4] was 95%. The “Population Pyknosed Nuclei (%)” value [4] was 11%, the “Total Cell Count” value [4] was 387 and the “Population Apoptotic (%)” value [5] was 28%. For the same compound, the “Population Fragmented Nuclei (%)” value [5] was 10%, the “Population Healthy Nuclei (%)” value [5] was 76% and the “Population Hoechst High Intensity Objects (%)” value [5] was 3%. The “Population Membrane Permeable-Phenotype (%)” value [5] was 0%, the “Population Mitochondria Different-Phenotype (%)” value [5] was 26% and the “Population Mitotic Cells (%)” value [5] was 71%. The “Population Normal (%)” value [5] was 96%, the “Population Pyknosed Nuclei (%)” value [5] was 12% and the “Population Tubulin-Different-Phenotype (%)” value [5] was 24%. The “Total Cell Count” value [5] was 558, the “Population Apoptotic (%)” value [6] was 35% and the “Population Fragmented Nuclei (%)” value [6] was 9%. The “Population Healthy Nuclei (%)” value [6] was 80%, the “Population Hoechst High Intensity Objects (%)” value [6] was 2% and the “Population Membrane Permeable-Phenotype (%)” value [6] was 1%. For the same compound, the “Population Mitochondria Different-Phenotype (%)” value [6] was 29%, the “Population Mitotic Cells (%)” value [6] was 64% and the “Population Normal (%)” value [6] was 97%. The “Population Pyknosed Nuclei (%)” value [6] was 9%, the “Population Tubulin-Different-Phenotype (%)” value [6] was 14% and the “Total Cell Count” value [6] was 425. For the same compound, the “Population Apoptotic (%)” value [7] was 39%, the “Population Fragmented Nuclei (%)” value [7] was 12% and the “Population Healthy Nuclei (%)” value [7] was 74%. For the same compound, the “Population Hoechst High Intensity Objects (%)” value [7] was 7%, the “Population Membrane Permeable-Phenotype (%)” value [7] was 0% and the “Population Mitochondria Different-Phenotype (%)” value [7] was 50%. For the same compound, the “Population Mitotic Cells (%)” value [7] was 60%, the “Population Normal (%)” value [7] was 92% and the “Population Pyknosed Nuclei (%)” value [7] was 12%. For the same compound, the “Population Tubulin-Different-Phenotype (%)” value [7] was 38%, the “Total Cell Count” value [7] was 583 and the “Population Apoptotic (%)” value [8] was 51%. The “Population Fragmented Nuclei (%)” value [8] was 6%, the “Population Healthy Nuclei (%)” value [8] was 81% and the “Population Hoechst High Intensity Objects (%)” value [8] was 3%. For the same compound, the “Population Mitochondria Different-Phenotype (%)” value [8] was 63%, the “Population Mitotic Cells (%)” value [8] was 48% and the “Population Normal (%)” value [8] was 96%. The “Population Pyknosed Nuclei (%)” value [8] was 11%, the “Population Tubulin-Different-Phenotype (%)” value [8] was 34% and the “Total Cell Count” value [8] was 502. The “Population Apoptotic (%)” value [9] was 17%, the “Population Fragmented Nuclei (%)” value [9] was 13% and the “Population Healthy Nuclei (%)” value [9] was 79%. The “Population Hoechst High Intensity Objects (%)” value [9] was 2%, the “Population Membrane Permeable-Phenotype (%)” value [9] was 0% and the “Population Mitochondria Different-Phenotype (%)” value [9] was 15%. For the same compound, the “Population Mitotic Cells (%)” value [9] was 82%, the “Population Normal (%)” value [9] was 97% and the “Population Pyknosed Nuclei (%)” value [9] was 6%. For the same compound, the “Population Tubulin-Different-Phenotype (%)” value [9] was 12%, the “Total Cell Count” value [9] was 872 and the “Population Apoptotic (%)” value [10] was 38%. The “Population Fragmented Nuclei (%)” value [10] was 9%, the “Population Healthy Nuclei (%)” value [10] was 82% and the “Population Hoechst High Intensity Objects (%)” value [10] was 1%. For the same compound, the “Population Membrane Permeable-Phenotype (%)” value [10] was 1%, the “Population Mitochondria Different-Phenotype (%)” value [10] was 20% and the “Population Mitotic Cells (%)” value [10] was 61%. For the same compound, the “Population Normal (%)” value [10] was 98%, the “Population Pyknosed Nuclei (%)” value [10] was 7% and the “Population Tubulin-Different-Phenotype (%)” value [10] was 9%. The “Total Cell Count” value [10] was 657, the “Population Apoptotic (%)” value [11] was 35% and the “Population Fragmented Nuclei (%)” value [11] was 14%. The “Population Healthy Nuclei (%)” value [11] was 76%, the “Population Hoechst High Intensity Objects (%)” value [11] was 6% and the “Population Membrane Permeable-Phenotype (%)” value [11] was 0%. The “Population Mitochondria Different-Phenotype (%)” value [11] was 41%, the “Population Mitotic Cells (%)” value [11] was 64% and the “Population Normal (%)” value [11] was 93%. The “Population Pyknosed Nuclei (%)” value [11] was 8%, the “Population Tubulin-Different-Phenotype (%)” value [11] was 23% and the “Total Cell Count” value [11] was 776. For the same compound, the “Population Apoptotic (%)” value [12] was 26%, the “Population Fragmented Nuclei (%)” value [12] was 13% and the “Population Healthy Nuclei (%)” value [12] was 80%. For the same compound, the “Population Hoechst High Intensity Objects (%)” value [12] was 5%, the “Population Mitochondria Different-Phenotype (%)” value [12] was 37% and the “Population Mitotic Cells (%)” value [12] was 73%. For the same compound, the “Population Normal (%)” value [12] was 94%, the “Population Pyknosed Nuclei (%)” value [12] was 6% and the “Population Tubulin-Different-Phenotype (%)” value [12] was 20%. The “Total Cell Count” value [12] was 733.
